Data on two compounds can be found in ChEMBL document CHEMBL2424628, “Discovery of potent and selective nonsteroidal indazolyl amide glucocorticoid receptor agonists” (Bioorg Med Chem Lett, 2013).

For one assay, the species on record is Homo sapiens. Put plainly: Selectivity ratio of Ki for androgen receptor (unknown origin) to Ki for glucocorticoid receptor (unknown origin).
Another assay deals with T1, Progesterone receptor (Homo sapiens, UniProt P06401).
T1 sequence (P06401 whole entry): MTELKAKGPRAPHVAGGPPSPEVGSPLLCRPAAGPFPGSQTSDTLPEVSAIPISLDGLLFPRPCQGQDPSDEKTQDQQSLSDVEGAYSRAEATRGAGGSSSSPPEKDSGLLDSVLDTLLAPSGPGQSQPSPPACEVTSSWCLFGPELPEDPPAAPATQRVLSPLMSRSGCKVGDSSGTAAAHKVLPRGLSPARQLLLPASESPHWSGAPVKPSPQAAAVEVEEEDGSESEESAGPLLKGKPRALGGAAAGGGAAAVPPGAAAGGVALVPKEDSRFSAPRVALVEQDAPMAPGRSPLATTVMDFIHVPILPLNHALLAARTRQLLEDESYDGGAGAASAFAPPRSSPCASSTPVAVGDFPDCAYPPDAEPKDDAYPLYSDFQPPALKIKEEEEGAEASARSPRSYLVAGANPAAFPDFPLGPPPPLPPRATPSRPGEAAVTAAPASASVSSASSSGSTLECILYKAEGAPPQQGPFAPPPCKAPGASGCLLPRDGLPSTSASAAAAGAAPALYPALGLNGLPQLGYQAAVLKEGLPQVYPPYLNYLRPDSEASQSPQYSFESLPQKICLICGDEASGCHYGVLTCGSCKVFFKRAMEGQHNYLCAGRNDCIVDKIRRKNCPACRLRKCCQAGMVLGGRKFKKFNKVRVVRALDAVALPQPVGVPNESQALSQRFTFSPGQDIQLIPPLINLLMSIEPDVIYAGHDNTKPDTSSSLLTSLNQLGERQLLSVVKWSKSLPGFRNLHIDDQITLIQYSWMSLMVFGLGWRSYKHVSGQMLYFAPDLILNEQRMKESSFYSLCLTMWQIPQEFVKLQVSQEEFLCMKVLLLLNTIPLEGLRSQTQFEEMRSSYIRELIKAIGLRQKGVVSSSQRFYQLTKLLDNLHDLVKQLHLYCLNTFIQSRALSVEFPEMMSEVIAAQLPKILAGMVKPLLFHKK
The assay is described as follows: Binding affinity to progesterone receptor (unknown origin) by fluorescence polarization assay. Put shortly:
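Fluorescence polarization competition between test compound and a fluorescently labeled ligand for full-length receptor or its ligand binding domain. IC50 from a four-parameter logistic fit of the polarization signal, converted to Ki with Cheng–Prusoff […]. Means of duplicate experiments.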
(Polarisation of emitted light reports the rotation of a fluorescent probe.)

Assay [1] concerns the target T2, Glucocorticoid receptor (Homo sapiens, UniProt P04150).
T2 sequence (P04150 whole entry): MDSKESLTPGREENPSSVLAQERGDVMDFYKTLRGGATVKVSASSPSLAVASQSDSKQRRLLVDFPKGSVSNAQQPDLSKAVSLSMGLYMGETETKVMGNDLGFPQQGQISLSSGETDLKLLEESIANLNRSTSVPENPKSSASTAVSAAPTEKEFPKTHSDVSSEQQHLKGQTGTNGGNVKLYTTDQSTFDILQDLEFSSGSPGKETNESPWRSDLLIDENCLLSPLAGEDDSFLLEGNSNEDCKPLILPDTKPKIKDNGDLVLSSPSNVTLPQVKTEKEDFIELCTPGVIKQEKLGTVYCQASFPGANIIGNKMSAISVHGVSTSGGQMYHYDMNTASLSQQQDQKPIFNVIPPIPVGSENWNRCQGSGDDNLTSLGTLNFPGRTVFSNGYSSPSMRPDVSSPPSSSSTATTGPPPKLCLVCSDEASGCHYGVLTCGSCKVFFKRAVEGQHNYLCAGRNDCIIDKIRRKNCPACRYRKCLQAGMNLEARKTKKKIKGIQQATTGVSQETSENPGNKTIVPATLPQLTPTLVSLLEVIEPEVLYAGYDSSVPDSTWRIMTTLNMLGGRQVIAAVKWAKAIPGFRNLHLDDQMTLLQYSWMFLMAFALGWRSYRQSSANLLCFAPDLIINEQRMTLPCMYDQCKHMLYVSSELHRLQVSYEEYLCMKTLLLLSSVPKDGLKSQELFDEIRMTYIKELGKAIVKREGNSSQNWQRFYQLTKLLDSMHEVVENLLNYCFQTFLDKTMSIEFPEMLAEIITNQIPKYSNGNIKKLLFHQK
Put plainly: Agonist activity at glucocorticoid receptor in human A549 cells assessed as inhibition of PMA-induced AP-1 activation by luciferase reporter gene assay. It counts as cell-based.

Assay [2] concerns the target T3, Glucocorticoid receptor (Homo sapiens) (UniProt P04150).
T3 sequence (whole entry): T2 sequence (P04150 whole entry)
The assay is described as follows: Agonist activity at glucocorticoid receptor in human A549 cells assessed as inhibition of PMA-induced AP-1 activation by luciferase reporter gene assay relative to dexamethasone. It counts as cell-based. Put shortly:
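A549 lung epithelial cells stably carrying a luciferase reporter with 5 copies of the AP-1 response element; AP-1 induced with PMA (15 ng/ml). Compound inhibition of induction read as decreased luciferase. […] Means of two or more experiments in triplicate.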
(In general: Reporter assays use an easily measured gene product as a stand-in for the process of interest.)

In assay [3] the target is T2, Glucocorticoid receptor. The assay is described as follows: Binding affinity to glucocorticoid receptor (unknown origin) by fluorescence polarization assay.

pEC50, pKi: −log10 of the molar value.

On to `CC(C)(C(=O)Nc1nncs1)[C@@H](c1ccccc1)c1ccc2c(cnn2-c2ccc(F)cc2)c1`, for which the Ratio Ki in the assay listed under Homo sapiens was over 1000. Further, the pKi is 6.97 on Progesterone receptor and 8.29 on Glucocorticoid receptor [3]. Also, the pEC50 on Glucocorticoid receptor [1] was 8.62. In addition, the Efficacy in assay [2] turned out to be 93%.
The like results for `CC(C)(C(=O)Nc1nncs1)[C@H](c1ccccc1)c1ccc2c(cnn2-c2ccc(F)cc2)c1` were, in that order, over 1000, 7.25, 8.17, 7.04 and 50%.

What is called pKi is the Ki on a negative log10 scale, so that one unit is a factor of ten. Low readings indicate a large Ki, high ones a small Ki. As usually defined, the pEC50 is the EC50 on a negative log10 scale, so that one unit is a factor of ten.
